High-throughput results: PubChem BioAssay, several laboratories
Hits are enriched below; roughly 2.2% of the tested compounds scored in any of these assays.
NF-kB expr up: raises NF-kB expression in human neuronal cells. AID 1239. 190,000 compounds, 1.6% hits. NF-kB reporter expression; stronger effect = higher value. fold change at 12.5 µM; in the data active means fold change above about 3.3
TRAIL sens C8: sensitizes caspase-8 expressing cells to TRAIL. NB7+C8 cells + TRAIL, ATPlite viability luminescence. inhibition (viability loss, TRAIL sensitization), % at 10 µM. 360,000 compounds, 1% hits. AID 624354;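 active means compounds causing at least 50% loss of cell viability in the single-dose screen, relative to plate controls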
FLuc inhib CS: counter-screen for luciferase assay inhibitors: firefly luciferase inhibition. inhibition, % at 10 µM. 200,000 compounds, 1.5% hits. AID 1006. P08659. ATPLite firefly luciferase biochemical luminescence, 10 min;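 active means inhibition above about 50% when tested at 10 µM, limit read from the data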
Target sequence (P08659 whole entry, looked up): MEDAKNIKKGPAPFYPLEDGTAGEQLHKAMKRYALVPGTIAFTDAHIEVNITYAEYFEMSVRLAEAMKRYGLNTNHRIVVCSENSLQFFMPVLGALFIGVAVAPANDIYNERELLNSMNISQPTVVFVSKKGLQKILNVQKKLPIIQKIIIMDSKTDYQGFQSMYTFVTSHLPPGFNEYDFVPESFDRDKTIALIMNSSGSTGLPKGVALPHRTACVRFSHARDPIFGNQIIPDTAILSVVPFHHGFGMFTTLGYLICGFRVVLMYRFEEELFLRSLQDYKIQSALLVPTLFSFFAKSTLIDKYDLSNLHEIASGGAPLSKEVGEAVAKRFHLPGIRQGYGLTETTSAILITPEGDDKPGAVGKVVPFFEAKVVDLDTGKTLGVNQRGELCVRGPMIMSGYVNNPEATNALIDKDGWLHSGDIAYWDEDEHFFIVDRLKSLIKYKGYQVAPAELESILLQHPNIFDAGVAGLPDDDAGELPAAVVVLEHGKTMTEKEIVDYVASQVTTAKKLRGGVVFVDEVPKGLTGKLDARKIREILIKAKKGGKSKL
FLuc act counter: affects firefly luciferase, flagging false hits in luciferase stimulation screens; ATPlite luciferase biochemical, luminescence, 10 min; 0 = ATP-free wells, 1 = DMSO control; activation factor at 10 µM; 200,000 tested, under 10 active; AID 1027;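 active means luciferase activation factor, scaled between plate controls, of at least 2 with compound at 10 µM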
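Material: Luciferase/luciferin reagent mix; Doses: test compounds dosed from 2 mM stocks in 100% DMSO; Schedule: 10 min incubation after luciferase reagent addition, room temperature; Measured by: luminescence from luciferase reaction; Read-out: luminescence gain marking luciferase activators.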
APP 5'UTR act: APP 5'UTR luciferase reporter activation; SH-SY5Y APP 5'UTR luciferase reporter, luminescence; zero percent = DMSO vehicle wells; activation, % at 2 µM; 190,000 compounds, 1% hits;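 active means activation above a set limit, based on mean plus 3 SD of controls, cut at about 140% in these data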
PPC-1+TRAIL kill: compounds killing PPC-1 cancer cells with TRAIL present (potentiator screen, no TRAIL-free arm). cell killing (% activity), % at 4 µM or 5 µM. 220,000 compounds, 0.41% hits. PPC-1 cells + TRAIL, ATPLite viability luminescence;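 active means cell killing above 50% in the first pass at 4 µM, then a duplicate retest at 5 µM averaging 50% or more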;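 further: plate controls were cells with TRAIL plus DMSO for no effect and medium-only wells lacking cells for full effect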
* hit, by the source's call; / = no result shown.

SMILES | NF-kB expr up | TRAIL sens C8 | FLuc inhib CS | FLuc act counter | APP 5'UTR act | PPC-1+TRAIL kill
C/C(=N\NC(=O)c1cc(-c2ccco2)nc2ccccc12)c1cccnc1 | 1.1 | 8 | 53* | 0.5 | 14 | 16
COc1ccc(-n2c(SCC(N)=O)nc3sc4c(c3c2=O)CCC4)cc1 | 1.2 | 3 | -3 | 1 | -26 | 20
CCc1ccc(-c2cc3c(=O)n(CC(=O)NCCCN4CCN(C)CC4)ncn3n2)cc1 | / | 59* | / | / | / | /
C=CCSC(=C(C#N)C#N)c1cc2c([nH]1)CCCC2 | 7.3* | -3 | 0 | 1 | 16 | 13
CCn1cnc2cc(NC(=O)c3ccc(C)cc3)ccc21 | / | 5 | / | / | / | /
Clc1ccccc1Nc1nc(-c2cccnc2)cs1 | 7.8* | 45 | 84* | 0.2 | 195* | /
Cc1ccc(NC(=O)Nc2cccc(F)c2)nc1 | / | 4 | / | / | / | /
Cc1nc(-c2cccc(NC(=O)c3ccco3)c2)cs1 | / | -2 | / | / | / | /
CCCOc1ccc(-c2nnc(N)s2)cc1 | 2.1 | 38 | 60* | 0.4 | 49 | -7
CC(C)(C)OC(=O)NCc1ccc(NC(=O)c2nc[nH]c2C(=O)NCCCCNC(=O)c2[nH]cnc2C(=O)Nc2ccc(CNC(=O)OC(C)(C)C)cc2)cc1 | / | 84* | / | / | / | /
CC(=O)c1c(C)nn(C(=O)c2cccs2)c1C | 1.1 | -5 | -3 | 1 | 0 | -10
CC(=O)c1cccc(NC(=O)c2cc(C(C)C)on2)c1 | 3.9* | 12 | 35 | 0.6 | 119 | 14
Cc1ccsc1/C=N/Nc1nc2ccccc2[nH]1 | 5.3* | 7 | 74* | 0.3 | 145* | 1
COc1cccc(C(O)c2ncc(-c3cccc(C(F)(F)F)c3)[nH]2)c1 (stereo unspecified) | / | -3 | / | / | / | /
O=C(NCC1CCCO1)c1cc(-c2ccc(Cl)cc2Cl)on1 (stereo unspecified) | 3.4* | 45 | 71* | 0.3 | 66 | 45
Cc1ccc(/C=C2/CCc3c([nH]c4ccccc34)C2=O)cc1 | 2.5 | 27 | 44 | 0.6 | 156* | -1
CC(C)(C)c1ccc2c(c1)OC(C(=O)N/N=C\c1ccc[nH]1)CO2 (stereo unspecified) | / | 61* | / | / | / | /
COc1ccccc1N1CCN(S(=O)(=O)c2c(C(=O)N3CCOCC3)c(C)n(C)c2C)CC1 | / | -9 | / | / | / | /
Cc1cc(C)nc(NC(=O)c2ccc3c(c2)OCO3)c1 | 1.6 | / | 56* | 0.4 | 18 | 18
Cc1ccc(SCC(=O)NN2C(=O)c3ccccc3C2=O)cc1 | 1.1 | -4 | 1 | 1 | 3 | 13
CC(C)N(C(=O)COC(=O)c1cccnc1Cl)c1ccccc1 | / | -1 | / | / | / | /
CCOc1ccc(C=NN2CCCCCC2)cc1OCC | / | -7 | / | / | / | /
CCc1cc2c(=O)n(-c3ccccc3)cnc2s1 | 1.7 | 3 | 7 | 0.9 | / | 27
O=C(Nc1ccc2oc(-c3ccncc3)nc2c1)c1ccco1 | / | -3 | / | / | / | /
CC(C)(C)Nc1ncnc2c1cnn2-c1ccccc1 | / | 60* | 66* | 0.3 | / | 27
SMILES | NF-kB expr up | TRAIL sens C8 | FLuc inhib CS | FLuc act counter | APP 5'UTR act | PPC-1+TRAIL kill
Cc1[nH]n(-c2ccccc2)c(=O)c1N=Nc1ccccc1 | 4* | -7 | 12 | 0.9 | 120 | -7
COc1ccc(N(C(=O)c2ccco2)C(C(=O)NC2CCCCC2)c2cccs2)cc1OC (stereo unspecified) | 1.2 | 8 | -7 | 1.1 | 3 | -15
CCNC(=O)C1(C)CCCN(CCOc2ccc(OC)cc2)C1 (stereo unspecified) | / | -13 | / | / | / | /
COc1cc(C(=O)Oc2c(CN3CCOCC3)cc(Cl)c3cccnc23)cc(OC)c1OC | 3.8* | 36 | -6 | 1.1 | -39 | -18
CC(C)c1nnc(NC(=O)c2c(O)c3cccc4c3n(c2=O)CCC4)s1 | 0.68 | 60* | -6 | 1.1 | 19 | 9
CSc1nc(NS(=O)(=O)c2ccc(F)cc2F)nn1C | / | 4 | / | / | / | /
O=C(NCCSc1ccccc1)c1ccc(Br)cc1 | 10* | 9 | 32 | 0.7 | 180* | 7
CC1(C)CC(=O)C=C(c2ccccc2-c2ccc3cc[nH]c3c2)C1=O | / | -18 | / | / | / | /
O=C(O)c1cccc(N/N=C/c2ccc(F)c(F)c2)c1 | 1 | -1 | 12 | 0.9 | 118 | 20
ON=Cc1ccnc2ccccc12 | / | -15 | / | / | / | /
COc1cc(CN2CCNC(=O)C2CC(=O)NC2CCCC2)cc(OC)c1 (stereo unspecified) | / | -22 | / | / | / | /
CCOC(=O)c1c(C)oc2c(F)c(F)c(F)c(F)c2c1=O | 1.3 | 94* | -5 | 1 | / | 21
O=[N+]([O-])c1ccc(-[n+]2ccc3ccccc3c2)c([N+](=O)[O-])c1 | / | 55* | / | / | / | /
Cc1ccc2cc(CCNC(=O)c3ccco3)c(=O)[nH]c2c1 | 2.4 | -20 | -2 | 1 | 47 | 2
CCOc1ccc(/C=N/n2c(SC)nnc2-c2ccccc2)cc1OCC | 5.5* | 0 | -5 | 1.1 | 12 | 1
CC(C)c1cc(C(=O)N/N=C/c2cccnc2)cs1 | 1.4 | 40 | 64* | 0.4 | -1 | 11
O=C(C[C@H]1C/C=C\C[C@H](NC(=O)OCC2c3ccccc3-c3ccccc32)C(=O)O[C@H](c2ccccc2)CNC1=O)N[C@H](CO)Cc1ccccc1 | / | 85* | / | / | / | /
CC1(C(=O)NS(=O)(=O)c2ccc3c(c2)CCO3)CCN1C(=O)CCC1CCCC1 (stereo unspecified) | / | -22 | / | / | / | /
COc1ccc(NC(=O)CN(c2ccccc2F)S(=O)(=O)c2ccc(C)cc2)cc1 | / | -34 | / | / | / | /
COc1ccccc1-n1c(SCC(=O)Nc2cc(C)on2)nc2c([nH]c3ccccc32)c1=O | / | 1 | / | / | / | /
COc1ccc(CN2CSC(=S)N(Cc3ccc(OC)cc3)C2)cc1 | / | 3 | / | / | / | -2
Cc1ccc(C(=O)OCn2ncc(Cl)c(Cl)c2=O)cc1 | 0.12 | 94* | -2 | 1 | -92 | 25
O=Cc1ccc(OCc2nnsc2Cl)cc1 | 1.2 | 6 | -5 | 1.1 | -14 | 1
Cc1ccc(-c2cc(C(=O)OCC(=O)NC3CC3)c3ccccc3n2)cc1 | / | 46 | / | / | / | /
O=c1c(C=NCc2cccnc2)c(C(F)(F)F)[nH]n1-c1nc2ccccc2s1 | 1.5 | 45 | 74* | 0.3 | 95 | /
O=C(NCc1ccco1)/C(=C/c1ccc(C(F)(F)F)cc1)c1nc2ccccc2[nH]1 | 0.71 | 2 | 12 | 0.9 | 94 | 27
O=C(Nc1cccc(Cl)c1)c1nc[nH]c1C(=O)NCCCNC(=O)c1[nH]cnc1C(=O)Nc1cccc(Cl)c1 | / | 50* | / | / | / | /
COc1cc(CC(NC(C)=O)C(=O)NC2CCN(c3c(Cc4ccccc4)c(C)nc4ncnn34)CC2)cc(OC)c1 (stereo unspecified) | 1.2 | -3 | -7 | 1.1 | -7 | -6
CCOC(=O)C1CCN(C(=O)c2c(C)oc3c2C(=O)c2ccccc2C3=O)CC1 | 0.43 | 52* | -2 | 1 | -31 | 28
